Assay results reported in ChEMBL document CHEMBL4052683, “The discovery of benzoxazine sulfonamide inhibitors of NaV1.7: Tools that bridge efficacy and target engagement” (Bioorg Med Chem Lett, 2017).
Active and inactive are the calls of the source. The calls are words filed in the database; no cut-off is given here.

Columns and labels:
Plasma [1] = assay: Plasma concentration in C57BL/6 mouse model of histamine-induced pruritus at 30 mg/kg, po; assay type: ADME, organism-based; conditions: in vivo
In short: (§1)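 Male C57BL/6 mice got 30, 60 or 100 mg/kg PO in 30% hydroxypropyl β-cyclodextrin, pH 10.0, 120 min before the test. Histamine (8.15mM) was given intradermally to the nape of the neck just before testing, and scratch bouts were counted over 0–30 min. Diphenhydramine 30 mg/kg PO in water, 90 min before, served as control. Unbound plasma concentrations were measured.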

[2] = Clearance in rat at 0.5 mg/kg, iv by LC-MS/MS method; assay type: ADME, organism-based; conditions: in vivo
In short: (§2)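 Male rats got 0.5 mg/kg IV as a DMSO solution. Unbound clearance was taken as rat clearance divided by the unbound fraction from equilibrium dialysis.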

[3] = biological target: Histamine H2 receptor (Homo sapiens) (UniProt P25021); assay: Displacement of [125I]APT from human recombinant histamine H2 receptor expressed in CHO cells at 10 uM by radioligand displacement assay; assay type: cell-based
[4] = Ratio of unbound plasma concentration in C57BL/6 mouse model of formalin-induced nociception behavior at 60 mg/kg, po to IC50 for mouse Nav1.7 by whole cell voltage clamp method
In short: (§3)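 The formalin arm received 2% formalin subcutaneously into the dorsal hind paw, and total phase II licking and lifting was scored. The pruritus arm was dosed 120 min before histamine (8.15mM, intradermal, nape of neck), and scratch bouts were counted over 0-30 min. Unbound plasma concentration was determined at each dose.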

Mus musculus [5] = assay: Analgesic activity in C57BL/6 mouse model of formalin-induced nociception behavior assessed as reduction in formalin-evoked paw lifting/licking at 30 mg/kg, po; assay type: functional
In short: (§4)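 Male C57BL/6 mice got 30, 60 or 100 mg/kg PO in 30% (w/v) hydroxypropyl β-cyclodextrin in water, pH 10.0 with KOH. Formalin (2%) was injected subcutaneously into the dorsal hind paw, and total phase II paw licking and lifting were scored. Morphine sulfate 3 mg/kg SC served as control. Unbound plasma concentration was divided by the mouse NaV1.7 IC50.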

[6] = Protein binding in rat plasma at 5 uM by ultracentrifugation and LC-MS/MS method; assay type: ADME, cell-free; conditions: read-out: PPB (converted)
Plasma [7] = assay: Plasma concentration in Sprague-Dawley rat model of formalin-induced nociception behavior at 10 mg/kg, po; assay type: ADME, organism-based; conditions: in vivo
In short: (§5)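 Sprague Dawley rats got 10, 30 or 100 mg/kg PO in 30% (w/v) hydroxypropyl β-cyclodextrin, pH 10.0 with KOH. Total phase II formalin-induced flinches were counted. Morphine sulfate 2 mg/kg SC served as control. Unbound plasma levels were measured and compared with the rat NaV1.7 IC50.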

[8] = Ratio of unbound plasma concentration in C57BL/6 mouse model of histamine-induced pruritus at 60 mg/kg, po to IC50 for mouse Nav1.7 by whole cell voltage clamp method; in short: as §3
[9] = Half life in mouse at 30 mg/kg, po by LC-MS/MS method; assay type: ADME, organism-based; conditions: in vivo
Plasma [10] = assay: Unbound plasma concentration in C57BL/6 mouse model of formalin-induced nociception behavior at 60 mg/kg, po; assay type: ADME, organism-based; conditions: in vivo; in short: as §3
Plasma [11] = assay: Plasma concentration in Sprague-Dawley rat model of formalin-induced nociception behavior at 30 mg/kg, po; assay type: ADME, organism-based; conditions: in vivo; in short: as §5
Plasma [12] = assay: Unbound plasma concentration in Sprague-Dawley rat model of formalin-induced nociception behavior at 30 mg/kg, po; assay type: ADME, organism-based; conditions: in vivo
In short: (§6)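 Total phase II formalin-induced flinches were scored. Unbound plasma concentration was determined at each dose and related to the rat NaV1.7 IC50.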

[13] = biological target: Sodium channel protein type 9 subunit alpha (Mus musculus, UniProt Q62205); assay: Inhibition of mouse NaV1.7 by whole cell voltage clamp method
In short: (§7)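 PatchXpress electrophysiology was run with a protocol giving about 20% channel inactivation. At least four concentrations at half-log spacing were applied one at a time, with washout, current recovery and holding voltage reset between each. Data were pooled from at least 10 cells, with 2–3 points per concentration, and fitted with a 4-parameter Hill curve to give one IC50.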

[14] = Unbound fraction in mouse plasma at 5 uM by ultracentrifugation and LC-MS/MS method; assay type: ADME, cell-free
[15] = Volume of distribution in rat at 0.5 mg/kg, iv by LC-MS/MS method; assay type: ADME, organism-based; conditions: in vivo
[16] = Half life in rat at 0.5 mg/kg, iv by LC-MS/MS method; assay type: ADME, organism-based; conditions: in vivo; in short: as §2
[17] = biological target: Sodium channel protein type 9 subunit alpha (Rattus norvegicus, UniProt O08562); assay: Inhibition of rat NaV1.7 by cell based whole cell voltage clamp method; in short: as §7
[18] = Cmax in rat at 10 mg/kg, po by LC-MS/MS method; assay type: ADME, organism-based; set-up: dose 10 mg/kg, route oral; conditions: in vivo
Mus musculus [19] = assay: Anti-pruritic activity in C57BL/6 mouse model of histamine-induced pruritus assessed as reduction in histamine-induced scratching at 100 mg/kg, po dosed 120 mins before test; assay type: functional; in short: as §1
Plasma [20] = assay: Plasma concentration in C57BL/6 mouse model of formalin-induced nociception behavior at 100 mg/kg, po; assay type: ADME, organism-based; conditions: in vivo; in short: as §4
Rattus norvegicus [21] = assay: Analgesic activity in Sprague-Dawley rat model of formalin-induced nociception behavior assessed as reduction in formalin-evoked paw flinching at 100 mg/kg, po; assay type: functional; in short: as §5
[22] = Ratio of unbound plasma concentration in Sprague-Dawley rat model of formalin-induced nociception behavior at 10 mg/kg, po to IC50 for rat Nav1.7 by whole cell voltage clamp method; in short: as §6
Plasma [23] = assay: Plasma concentration in C57BL/6 mouse model of histamine-induced pruritus at 60 mg/kg, po; assay type: ADME, organism-based; conditions: in vivo; in short: as §1
[24] = Ratio of unbound plasma concentration in C57BL/6 mouse model of formalin-induced nociception behavior at 30 mg/kg, po to IC50 for mouse Nav1.7 by whole cell voltage clamp method; in short: as §4
[25] = biological target: Sodium channel protein type 9 subunit alpha (Homo sapiens, UniProt Q15858); assay: Displacement of (P)-1-(30-chloro-2-fluoro-5,50-dimethoxy-[1,10biphenyl]-4-yl)-N-(isoxazol-3-yl)-2-oxo-1,2-dihydroquinoline-6-sulfonamide[50-methoxy-C3H3] from human NaV1.7 expressed in HEK293 cell membranes incubated for 1 hr by beta counting method
In short: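 Human NaV1.7 radioligand displacement using the tritiated 5'-methoxy-labelled dihydroquinoline sulfonamide ligand, which binds the VSDIV pocket.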

[26] = AUC (infinity) in rat at 10 mg/kg, po by LC-MS/MS method; assay type: ADME, organism-based; set-up: dose 10 mg/kg, route oral, time infinity; conditions: in vivo
[27] = Ratio of unbound plasma concentration in C57BL/6 mouse model of histamine-induced pruritus at 100 mg/kg, po to IC50 for mouse Nav1.7 by whole cell voltage clamp method; in short: as §3
[28] = Cmax in mouse at 30 mg/kg, po by LC-MS/MS method; assay type: ADME, organism-based; set-up: dose 30 mg/kg, route oral; conditions: in vivo
[29] = Ratio of unbound plasma concentration in Sprague-Dawley rat model of formalin-induced nociception behavior at 30 mg/kg, po to IC50 for rat Nav1.7 by whole cell voltage clamp method; in short: as §6
Rattus norvegicus [30] = assay: Analgesic activity in Sprague-Dawley rat model of formalin-induced nociception behavior assessed as reduction in formalin-evoked paw flinching at 10 to 100 mg/kg, po; assay type: functional, organism-based; in short: as §5
[31] = Unbound fraction in rat plasma at 5 uM by ultracentrifugation and LC-MS/MS method; assay type: ADME, cell-free

Sodium channel protein type 9 subunit alpha (Homo sapiens, UniProt Q15858), sequence (Q15858 whole entry): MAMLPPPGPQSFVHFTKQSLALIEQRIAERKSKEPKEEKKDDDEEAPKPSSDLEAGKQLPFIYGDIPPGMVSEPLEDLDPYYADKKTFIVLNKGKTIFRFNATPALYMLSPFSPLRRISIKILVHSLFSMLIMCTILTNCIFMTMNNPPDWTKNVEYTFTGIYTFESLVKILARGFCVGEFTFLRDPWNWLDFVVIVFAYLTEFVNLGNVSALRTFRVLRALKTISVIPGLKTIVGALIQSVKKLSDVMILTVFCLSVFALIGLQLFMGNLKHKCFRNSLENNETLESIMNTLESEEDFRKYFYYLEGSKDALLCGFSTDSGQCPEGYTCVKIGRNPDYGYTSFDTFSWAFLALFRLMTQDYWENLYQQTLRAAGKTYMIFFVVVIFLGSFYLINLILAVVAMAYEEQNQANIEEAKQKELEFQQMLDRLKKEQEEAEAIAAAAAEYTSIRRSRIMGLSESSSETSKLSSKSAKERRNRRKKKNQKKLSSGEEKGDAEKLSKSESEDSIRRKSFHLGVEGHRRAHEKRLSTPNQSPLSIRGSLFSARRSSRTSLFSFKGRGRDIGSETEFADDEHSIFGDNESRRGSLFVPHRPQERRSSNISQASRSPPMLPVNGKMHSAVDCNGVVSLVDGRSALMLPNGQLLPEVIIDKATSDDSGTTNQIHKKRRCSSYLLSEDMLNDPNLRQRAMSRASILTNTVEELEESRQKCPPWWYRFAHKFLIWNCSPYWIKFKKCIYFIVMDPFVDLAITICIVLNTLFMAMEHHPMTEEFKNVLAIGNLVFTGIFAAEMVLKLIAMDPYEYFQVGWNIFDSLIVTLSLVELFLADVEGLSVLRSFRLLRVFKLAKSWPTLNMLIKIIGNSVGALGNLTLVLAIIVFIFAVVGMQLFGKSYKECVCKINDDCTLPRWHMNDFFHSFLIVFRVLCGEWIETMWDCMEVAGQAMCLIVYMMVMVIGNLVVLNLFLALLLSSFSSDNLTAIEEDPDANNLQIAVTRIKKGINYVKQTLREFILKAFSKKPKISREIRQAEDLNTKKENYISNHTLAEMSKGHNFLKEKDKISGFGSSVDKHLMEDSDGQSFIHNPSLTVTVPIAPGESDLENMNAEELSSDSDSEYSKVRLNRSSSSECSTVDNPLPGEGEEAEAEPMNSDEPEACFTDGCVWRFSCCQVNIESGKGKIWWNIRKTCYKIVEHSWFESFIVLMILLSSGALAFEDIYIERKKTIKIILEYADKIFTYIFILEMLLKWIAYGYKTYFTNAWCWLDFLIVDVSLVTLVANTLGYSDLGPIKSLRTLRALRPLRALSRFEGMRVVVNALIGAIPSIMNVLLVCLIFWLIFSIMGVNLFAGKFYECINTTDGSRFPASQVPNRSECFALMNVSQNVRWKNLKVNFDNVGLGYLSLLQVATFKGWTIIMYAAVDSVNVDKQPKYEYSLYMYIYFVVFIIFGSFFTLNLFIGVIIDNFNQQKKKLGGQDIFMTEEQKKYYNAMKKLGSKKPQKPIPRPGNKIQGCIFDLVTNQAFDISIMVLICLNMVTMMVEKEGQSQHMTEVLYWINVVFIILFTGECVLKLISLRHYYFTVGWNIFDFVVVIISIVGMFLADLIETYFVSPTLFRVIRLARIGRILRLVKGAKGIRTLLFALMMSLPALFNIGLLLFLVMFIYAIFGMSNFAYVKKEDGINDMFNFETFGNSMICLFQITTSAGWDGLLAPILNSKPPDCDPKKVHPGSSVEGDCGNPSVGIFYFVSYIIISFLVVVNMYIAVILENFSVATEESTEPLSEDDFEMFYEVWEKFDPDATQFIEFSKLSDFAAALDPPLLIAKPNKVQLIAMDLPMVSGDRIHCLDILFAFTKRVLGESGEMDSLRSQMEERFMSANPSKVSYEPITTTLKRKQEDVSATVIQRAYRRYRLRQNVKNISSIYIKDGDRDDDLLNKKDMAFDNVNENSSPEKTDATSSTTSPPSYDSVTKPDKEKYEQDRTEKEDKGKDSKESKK
Sodium channel protein type 9 subunit alpha (Rattus norvegicus, UniProt O08562), sequence (O08562 whole entry): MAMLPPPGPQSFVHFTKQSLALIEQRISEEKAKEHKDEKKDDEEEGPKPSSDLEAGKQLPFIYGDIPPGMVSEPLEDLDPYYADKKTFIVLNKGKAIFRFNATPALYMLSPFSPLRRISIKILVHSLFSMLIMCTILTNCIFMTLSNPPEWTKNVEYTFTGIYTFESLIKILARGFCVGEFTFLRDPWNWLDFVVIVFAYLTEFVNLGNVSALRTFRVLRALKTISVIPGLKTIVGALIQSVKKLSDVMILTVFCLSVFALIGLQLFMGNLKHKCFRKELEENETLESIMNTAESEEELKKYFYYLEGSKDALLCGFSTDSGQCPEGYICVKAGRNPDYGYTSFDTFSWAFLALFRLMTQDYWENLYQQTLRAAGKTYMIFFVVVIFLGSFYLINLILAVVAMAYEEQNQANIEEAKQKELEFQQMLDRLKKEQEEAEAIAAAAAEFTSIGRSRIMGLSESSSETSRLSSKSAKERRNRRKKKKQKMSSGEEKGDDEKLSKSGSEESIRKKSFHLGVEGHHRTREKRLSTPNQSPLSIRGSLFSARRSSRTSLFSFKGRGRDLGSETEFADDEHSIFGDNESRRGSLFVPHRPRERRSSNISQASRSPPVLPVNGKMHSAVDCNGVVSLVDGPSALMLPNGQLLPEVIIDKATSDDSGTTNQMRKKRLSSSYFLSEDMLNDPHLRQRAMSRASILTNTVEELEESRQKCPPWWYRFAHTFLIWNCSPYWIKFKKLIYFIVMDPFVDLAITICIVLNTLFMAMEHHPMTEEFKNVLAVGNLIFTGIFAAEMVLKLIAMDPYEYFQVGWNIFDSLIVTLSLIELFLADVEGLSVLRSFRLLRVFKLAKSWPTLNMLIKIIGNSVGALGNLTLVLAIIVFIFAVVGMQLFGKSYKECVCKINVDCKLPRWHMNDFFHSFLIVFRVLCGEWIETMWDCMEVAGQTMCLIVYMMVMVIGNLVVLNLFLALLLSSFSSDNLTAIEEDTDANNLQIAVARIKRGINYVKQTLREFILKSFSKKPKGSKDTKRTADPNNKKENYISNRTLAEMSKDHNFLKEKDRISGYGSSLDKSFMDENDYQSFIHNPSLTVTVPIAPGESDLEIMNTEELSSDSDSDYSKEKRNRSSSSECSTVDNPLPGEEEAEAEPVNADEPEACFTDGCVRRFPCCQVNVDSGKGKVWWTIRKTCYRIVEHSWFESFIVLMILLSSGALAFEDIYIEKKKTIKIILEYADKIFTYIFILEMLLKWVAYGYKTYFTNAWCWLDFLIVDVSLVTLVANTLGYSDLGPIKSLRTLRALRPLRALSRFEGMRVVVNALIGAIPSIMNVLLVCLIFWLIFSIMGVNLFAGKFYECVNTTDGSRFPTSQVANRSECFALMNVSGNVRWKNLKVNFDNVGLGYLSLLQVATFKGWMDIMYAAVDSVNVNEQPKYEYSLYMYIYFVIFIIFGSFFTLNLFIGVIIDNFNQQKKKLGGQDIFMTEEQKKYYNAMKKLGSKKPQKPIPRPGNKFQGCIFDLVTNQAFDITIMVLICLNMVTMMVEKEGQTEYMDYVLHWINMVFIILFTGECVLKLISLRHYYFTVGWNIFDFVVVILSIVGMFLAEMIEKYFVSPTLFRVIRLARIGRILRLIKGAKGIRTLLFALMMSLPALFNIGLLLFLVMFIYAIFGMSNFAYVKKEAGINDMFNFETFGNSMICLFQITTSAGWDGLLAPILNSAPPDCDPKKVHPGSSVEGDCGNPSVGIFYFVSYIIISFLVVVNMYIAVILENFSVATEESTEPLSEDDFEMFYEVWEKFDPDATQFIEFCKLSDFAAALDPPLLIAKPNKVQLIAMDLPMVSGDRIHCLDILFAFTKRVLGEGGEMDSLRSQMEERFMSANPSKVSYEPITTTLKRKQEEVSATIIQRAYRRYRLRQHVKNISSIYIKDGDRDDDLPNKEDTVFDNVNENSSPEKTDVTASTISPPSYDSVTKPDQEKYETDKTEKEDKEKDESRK
Histamine H2 receptor (Homo sapiens), sequence (P25021 whole entry): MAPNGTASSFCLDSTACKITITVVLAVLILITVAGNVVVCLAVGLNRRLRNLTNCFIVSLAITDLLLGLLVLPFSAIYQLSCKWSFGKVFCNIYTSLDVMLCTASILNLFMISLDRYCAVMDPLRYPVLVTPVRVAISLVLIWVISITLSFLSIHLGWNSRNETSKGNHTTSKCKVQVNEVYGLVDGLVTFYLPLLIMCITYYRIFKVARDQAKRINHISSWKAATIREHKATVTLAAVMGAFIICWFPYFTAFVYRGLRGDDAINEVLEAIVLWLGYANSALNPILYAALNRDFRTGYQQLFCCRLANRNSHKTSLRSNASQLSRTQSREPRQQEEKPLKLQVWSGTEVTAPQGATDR

What does the source list for N#Cc1cc(C(F)(F)F)ccc1N1CCOc2cc(S(=O)(=O)Nc3nccs3)c(F)cc21?
concentration (Plasma [1]): 61 µM; clearance [2]: 10 mL/min/kg; inhibition [3]: inactive; Ratio [4]: 10; MPE (Mus musculus [5]): 5%; fraction unbound at 5 µM [6]: 0.015; concentration (Plasma [7]): 1.7 µM; Ratio [8]: 10; half-life [9]: 7.1 h; Cp(f) (Plasma [10]): 0.62 µM; concentration (Plasma [11]): 4.2 µM; Cp(f) (Plasma [12]): 0.065 µM; IC50 [13]: 60 nM; fraction unbound at 5 µM [14]: 0.006; Vd [15]: 2.5 L/kg; half-life [16]: 3.6 h; IC50 [17]: 67 nM; Cmax [18]: 0.95 to 0.99 µM; MPE (Mus musculus [19]): 80%; concentration (Plasma [20]): 150 µM; MPE (Rattus norvegicus [21]): 70%; Ratio [22]: 0.5; concentration (Plasma [23]): 109 µM; Ratio [24]: 5; IC50 [25]: 37 nM; AUC(0-inf) [26]: 20 µM·h; Ratio [27]: 11; Cmax [28]: 58 µM; Ratio [29]: 1.3; inhibition (Rattus norvegicus [30]): Dose-dependent effect; fraction unbound at 5 µM [31]: 0.015
